Experimental data published in ChEMBL document CHEMBL3352414, “Structure based inhibitor design targeting glycogen phosphorylase B. Virtual screening, synthesis, biochemical and biological assessment of novel N-acyl-β-d-glucopyranosylamines” (Bioorg Med Chem, 2014).

Tests used:
[1] = molecular target: T1, Glycogen phosphorylase, liver form (Rattus norvegicus) (UniProt P09811); assay: Inhibition of glycogen phosphorylase a in Wistar rat hepatocytes assessed as effect on conversion of GPa to GPb forms by measuring GPa level at 25 mM after 30 mins in presence of 9 mM 5-thioglucose relative to 5 mM glucose; format: cell-based; design: scale not given: the % may be the effect or the level left; conditions: Hepatocyte
T1 sequence (whole entry): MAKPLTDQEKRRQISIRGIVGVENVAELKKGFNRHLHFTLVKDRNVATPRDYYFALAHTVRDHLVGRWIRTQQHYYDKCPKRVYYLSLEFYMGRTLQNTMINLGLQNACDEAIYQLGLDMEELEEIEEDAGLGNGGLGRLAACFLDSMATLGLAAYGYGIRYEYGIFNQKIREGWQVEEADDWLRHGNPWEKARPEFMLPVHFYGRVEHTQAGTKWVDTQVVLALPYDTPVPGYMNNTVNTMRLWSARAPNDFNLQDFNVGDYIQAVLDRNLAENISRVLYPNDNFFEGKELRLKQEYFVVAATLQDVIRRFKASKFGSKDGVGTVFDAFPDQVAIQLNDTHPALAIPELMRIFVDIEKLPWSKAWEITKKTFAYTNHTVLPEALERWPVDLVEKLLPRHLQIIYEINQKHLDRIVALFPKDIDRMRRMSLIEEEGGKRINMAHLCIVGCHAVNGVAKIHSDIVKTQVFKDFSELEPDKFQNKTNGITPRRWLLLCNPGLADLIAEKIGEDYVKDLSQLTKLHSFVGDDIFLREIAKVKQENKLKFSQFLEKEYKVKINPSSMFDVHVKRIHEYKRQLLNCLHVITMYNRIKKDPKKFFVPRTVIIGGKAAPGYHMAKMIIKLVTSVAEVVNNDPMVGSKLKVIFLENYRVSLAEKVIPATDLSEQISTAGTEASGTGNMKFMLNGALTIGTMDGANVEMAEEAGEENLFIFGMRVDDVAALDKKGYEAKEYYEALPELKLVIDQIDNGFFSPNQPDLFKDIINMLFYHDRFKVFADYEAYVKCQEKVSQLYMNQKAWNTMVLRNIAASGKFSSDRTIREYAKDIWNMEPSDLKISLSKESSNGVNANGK
Outline: (§1)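 Hepatocytes from male Wistar rats (200-300 g), isolated by collagenase perfusion, seeded at 6 x 10⁴ cells/cm² in MEM with 5% calf serum. After attachment they were cultured 24 h in serum-free MEM with 5 mM glucose, 10 nM dexamethasone and 1 nM insulin. Agents were added 1 h after the medium change and incubated 30 min. Cells were snap frozen, and GPa activity was read by coupling to glucose 6-phosphate dehydrogenase. Values are % of the 5 mM glucose control (with or without 9 mM 5-thioglucose); means ± SEM, n=5 preparations; paired t-test.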

[2] = molecular target: T1, Glycogen phosphorylase, liver form (Rattus norvegicus); assay: Inhibition of glycogen phosphorylase a in Wistar rat hepatocytes assessed as effect on conversion of GPa to GPb forms by measuring GPa level at 25 mM after 30 mins relative to 5 mM glucose; format: cell-based; design: scale not given: the % may be the effect or the level left; conditions: Hepatocyte; outline: as §1
[3] = molecular target: T1, Glycogen phosphorylase, liver form (Rattus norvegicus); assay: Inhibition of glycogen phosphorylase a in Wistar rat hepatocytes assessed as effect on conversion of GPa to GPb forms by measuring GPa level at 2 uM after 30 mins relative to 5 mM glucose; format: cell-based; design: scale not given: the % may be the effect or the level left; conditions: Hepatocyte; outline: as §1
[4] = Octanol water partition coefficient, logP of the compound; format: physicochemical
[5] = Permeability in human Caco2 cells; format: ADME, cell-based; conditions: Caco-2, read-out: permeability
[6] = molecular target: T1, Glycogen phosphorylase, liver form (Rattus norvegicus); assay: Inhibition of glycogen phosphorylase a in Wistar rat hepatocytes assessed as effect on conversion of GPa to GPb forms by measuring GPa level at 20 uM after 30 mins relative to 5 mM glucose; format: cell-based; design: scale not given: the % may be the effect or the level left; conditions: Hepatocyte; outline: as §1
[7] = molecular target: T2, Glycogen phosphorylase, muscle form (Oryctolagus cuniculus, UniProt P00489); assay: Inhibition of rabbit skeletal muscle glycogen phosphorylase b assessed as inorganic phosphate release; conditions: read-out: Ki
T2 sequence (P00489 whole entry): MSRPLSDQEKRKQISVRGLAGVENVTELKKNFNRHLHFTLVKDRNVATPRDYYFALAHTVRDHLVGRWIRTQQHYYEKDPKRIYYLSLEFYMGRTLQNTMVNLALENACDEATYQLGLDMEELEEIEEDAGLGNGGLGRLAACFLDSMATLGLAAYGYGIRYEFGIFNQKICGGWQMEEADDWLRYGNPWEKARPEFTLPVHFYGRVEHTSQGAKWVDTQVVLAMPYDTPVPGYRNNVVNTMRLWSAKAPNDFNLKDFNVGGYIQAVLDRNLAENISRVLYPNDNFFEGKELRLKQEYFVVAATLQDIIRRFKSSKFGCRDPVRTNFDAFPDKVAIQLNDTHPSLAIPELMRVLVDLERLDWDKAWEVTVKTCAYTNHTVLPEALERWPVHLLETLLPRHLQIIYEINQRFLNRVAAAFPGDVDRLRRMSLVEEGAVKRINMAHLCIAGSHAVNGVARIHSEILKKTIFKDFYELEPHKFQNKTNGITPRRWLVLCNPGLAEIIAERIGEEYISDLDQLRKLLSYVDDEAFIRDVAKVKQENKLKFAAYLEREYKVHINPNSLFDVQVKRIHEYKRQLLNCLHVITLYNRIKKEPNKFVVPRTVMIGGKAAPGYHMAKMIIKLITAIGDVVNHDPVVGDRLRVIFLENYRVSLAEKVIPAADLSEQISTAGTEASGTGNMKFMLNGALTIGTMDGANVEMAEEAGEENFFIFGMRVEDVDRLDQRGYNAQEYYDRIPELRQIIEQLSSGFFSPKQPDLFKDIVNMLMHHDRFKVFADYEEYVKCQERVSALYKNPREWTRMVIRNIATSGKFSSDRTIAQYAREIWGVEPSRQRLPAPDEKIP

[8] = molecular target: T3, Glycogen phosphorylase, muscle form (Homo sapiens, UniProt P11217); assay: Inhibition of glycogen phosphorylase b (unknown origin)
T3 sequence (P11217 whole entry): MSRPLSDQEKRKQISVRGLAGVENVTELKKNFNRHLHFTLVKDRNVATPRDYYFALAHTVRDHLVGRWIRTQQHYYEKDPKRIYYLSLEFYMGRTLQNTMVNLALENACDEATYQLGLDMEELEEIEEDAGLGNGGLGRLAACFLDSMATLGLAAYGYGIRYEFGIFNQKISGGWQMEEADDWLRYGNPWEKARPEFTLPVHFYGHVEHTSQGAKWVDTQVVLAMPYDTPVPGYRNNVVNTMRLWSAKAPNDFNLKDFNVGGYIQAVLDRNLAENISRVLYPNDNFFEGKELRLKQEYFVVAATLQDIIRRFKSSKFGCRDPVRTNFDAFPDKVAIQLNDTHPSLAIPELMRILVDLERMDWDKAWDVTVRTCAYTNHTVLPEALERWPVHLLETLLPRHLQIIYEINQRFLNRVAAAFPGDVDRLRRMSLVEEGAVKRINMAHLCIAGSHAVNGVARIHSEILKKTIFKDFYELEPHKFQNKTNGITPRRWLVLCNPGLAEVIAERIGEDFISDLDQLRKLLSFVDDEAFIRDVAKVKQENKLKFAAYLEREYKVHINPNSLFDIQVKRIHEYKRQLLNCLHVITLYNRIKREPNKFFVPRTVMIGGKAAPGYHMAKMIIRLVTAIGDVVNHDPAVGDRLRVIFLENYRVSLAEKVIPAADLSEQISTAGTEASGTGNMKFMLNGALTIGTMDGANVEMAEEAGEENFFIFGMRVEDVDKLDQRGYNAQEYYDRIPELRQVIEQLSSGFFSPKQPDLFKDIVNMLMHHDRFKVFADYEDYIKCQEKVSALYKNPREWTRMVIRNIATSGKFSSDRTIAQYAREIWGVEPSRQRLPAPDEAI
Outline: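 Rabbit muscle GPb (5 μg/ml) was assayed at 30 °C in the glycogen-synthesis direction by measuring released inorganic phosphate. Buffer was 30 mM imidazole/HCl pH 6.8 with 60 mM KCl, 0.6 mM EDTA and 0.6 mM DTT. Glycogen 0.2% w/v and AMP 1 mM were held constant, with Glc-1-P at 2-20 mM and varied inhibitor. Enzyme and glycogen were preincubated 15 min, then Glc-1-P was added. Ki was obtained by non-linear regression of initial velocities.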

[9] = molecular target: T4, Glycogen phosphorylase, liver form (Homo sapiens, UniProt P06737); assay: Inhibition of glycogen phosphorylase a (unknown origin)
T4 sequence (P06737 whole entry): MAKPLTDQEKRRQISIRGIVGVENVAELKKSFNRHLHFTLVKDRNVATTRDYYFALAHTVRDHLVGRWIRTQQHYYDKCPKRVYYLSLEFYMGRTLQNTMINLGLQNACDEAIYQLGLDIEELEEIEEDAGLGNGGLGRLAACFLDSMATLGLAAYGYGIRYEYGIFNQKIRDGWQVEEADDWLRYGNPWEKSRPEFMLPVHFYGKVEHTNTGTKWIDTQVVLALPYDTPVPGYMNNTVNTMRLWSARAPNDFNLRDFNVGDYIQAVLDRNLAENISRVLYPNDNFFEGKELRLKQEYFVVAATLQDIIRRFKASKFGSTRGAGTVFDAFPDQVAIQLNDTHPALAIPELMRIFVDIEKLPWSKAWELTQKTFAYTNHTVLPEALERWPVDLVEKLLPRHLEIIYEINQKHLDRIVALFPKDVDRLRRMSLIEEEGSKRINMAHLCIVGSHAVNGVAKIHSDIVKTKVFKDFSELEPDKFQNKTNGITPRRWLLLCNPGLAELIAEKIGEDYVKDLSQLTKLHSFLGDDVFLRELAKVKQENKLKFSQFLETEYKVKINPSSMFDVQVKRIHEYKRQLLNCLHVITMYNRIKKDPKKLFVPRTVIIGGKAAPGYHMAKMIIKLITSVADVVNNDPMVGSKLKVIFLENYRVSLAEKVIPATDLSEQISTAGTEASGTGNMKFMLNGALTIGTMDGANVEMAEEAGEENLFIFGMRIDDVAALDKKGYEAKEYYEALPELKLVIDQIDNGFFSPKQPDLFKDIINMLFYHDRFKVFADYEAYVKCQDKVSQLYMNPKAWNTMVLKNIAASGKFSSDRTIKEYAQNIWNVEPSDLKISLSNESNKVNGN

[10] = molecular target: T1, Glycogen phosphorylase, liver form (Rattus norvegicus); assay: Inhibition of glycogen phosphorylase a in Wistar rat hepatocytes assessed as effect on conversion of GPa to GPb forms by measuring GPa level at 9 mM after 30 mins relative to 5 mM glucose; format: cell-based; design: scale not given: the % may be the effect or the level left; conditions: Hepatocyte; outline: as §1

Structure (SMILES)	logP [4]	Papp [5] [×10⁻⁶ cm/s]	Ki [7] [µM]	further results
OC[C@H]1OC(O)[C@H](O)[C@@H](O)[C@@H]1O (stereo partly specified)	–	–	–	Activity [1]: 78.7%; Activity [2]: 64.1%
O=C(CCCc1ccc2c(c1)CCCC2)N[C@@H]1O[C@H](CO)[C@@H](O)[C@H](O)[C@H]1O	0.208	9.51	48.7	Activity [3]: 93%; Activity [6]: 100%
O=C(/C=C/c1ccc(-c2ccccc2)cc1)N[C@@H]1O[C@H](CO)[C@@H](O)[C@H](O)[C@H]1O	0.851	8.02	5.14	Activity [3]: 89.4%; Activity [6]: 83.3%
OC[C@H]1O[C@H](O[C@H]2[C@H](O)[C@@H](O)[C@@H](O[C@H]3[C@H](O)[C@@H](O)[C@@H](O[C@H]4[C@H](O)[C@@H](O)[C@@H](O[C@H]5[C@H](O)[C@@H](O)[C@@H](O[C@H]6[C@H](O)[C@@H](O)[C@@H](O[C@H]7[C@H](O)[C@@H](O)C(O)O[C@@H]7CO)O[C@@H]6CO)O[C@@H]5CO)O[C@@H]4CO)O[C@@H]3CO)O[C@@H]2CO)[C@H](O)[C@@H](O)[C@@H]1O (stereo partly specified)	–	–	–	Ki [8]: 1000 µM
O=C(NCCOCCOCCNC(=O)c1cc2cc(Cl)ccc2[nH]1)c1cc2cc(Cl)ccc2[nH]1	–	–	–	IC50 [9]: 0.006 µM
O=C(O)C1=C(C(=O)O)NC=CC1	–	–	–	Ki [8]: 0.0016 µM
CC(C)c1ccc(C[C@H](C)C(=O)N[C@@H]2O[C@H](CO)[C@@H](O)[C@H](O)[C@H]2O)cc1	0.01	7.67	75.3	–
OC[C@H]1O[C@H](O)[C@H](O)[C@@H](O)[C@@H]1O	–	–	–	Ki [9]: 4900 µM
CC(C)c1ccc(/C=C/C(=O)N[C@@H]2O[C@H](CO)[C@@H](O)[C@H](O)[C@H]2O)cc1	0.296	9.85	4.98	Activity [3]: 105%; Activity [6]: 106%
O=C[C@H](O)[C@@H](O)[C@H](O)[C@H](S)CO	–	–	–	Activity [10]: 106%
O=c1c(O)c(-c2ccc(O)c(O)c2)oc2cc(O)cc(O)c12 [QUERCETIN]	–	–	–	IC50 [9]: 4.8 µM
CCc1ccc([C@H](C)CC(=O)N[C@@H]2O[C@H](CO)[C@@H](O)[C@H](O)[C@H]2O)cc1	-0.162	8.9	377	–
O=C(COc1ccc(-c2ccccc2)cc1)N[C@@H]1O[C@H](CO)[C@@H](O)[C@H](O)[C@H]1O	-0.082	5.09	8.25	Activity [3]: 84.5%; Activity [6]: 80.3%
CC(C)(C)c1ccc(/C=C/C(=O)N[C@@H]2O[C@H](CO)[C@@H](O)[C@H](O)[C@H]2O)cc1	0.496	8.77	–	–
